# Source: PubChem
# PP1 counter: PP1-alpha phosphatase inhibitors, primary screen, counter-screen for PP5 inhibitor project, biochemical, fluorescence, OMFP substrate, single point; purified PP1alpha; inhibition, % at 6.7 µM; 320,000 compounds, 0.9% hits; AID 2235, 2010;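 active = inhibition above the mean inhibition of all tested compounds plus 3 SD, computed separately for each screening campaign, cut at about 15% in these data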
# ZTA counter: ZTA (EBV) inhibition in EBNA-1 counter-screen. P03206. ZTA-DNA binding, fluorescence polarization. inhibition, % at 11 µM. 320,000 compounds, 0.15% hits. AID 2234; in the data active = inhibition above about 33%
# Target sequence (P03206 whole entry, looked up): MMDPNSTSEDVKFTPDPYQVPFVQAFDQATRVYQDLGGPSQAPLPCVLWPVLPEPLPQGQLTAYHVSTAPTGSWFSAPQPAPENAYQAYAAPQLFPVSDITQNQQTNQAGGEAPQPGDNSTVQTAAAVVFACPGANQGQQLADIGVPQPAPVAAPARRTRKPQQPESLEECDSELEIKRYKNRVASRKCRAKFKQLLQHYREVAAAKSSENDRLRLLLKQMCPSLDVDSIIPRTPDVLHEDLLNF
# EBNA-1 inhibitor: EBNA-1 DNA-binding inhibitors, primary screen, biochemical, fluorescence polarization; inhibition, % at 14.8 µM; 300,000 compounds, 0.34% hits; in the data active = inhibition above about 28%
# core dimer inh: inhibitors of HCV core protein dimerization, primary screen, biochemical, TR-FRET, high-throughput | TR-FRET GST/Flag-core106 dimerization, 1536-well | inhibition, % at 5 µM | 300,000 compounds, 0.33% hits;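 active = inhibition above the mean of all tested compounds plus 3 SD, set per screening campaign, cut at about 45% in these data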
#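 Material: GST/Flag-tagged HCV core106 proteins. Incubation: 4 h, 22.5 °C incubation. Read-out basis: inhibition (%) from 671 over 617 nm ratio. Measured by: TR-FRET, excitation 340 nm, emission 617 and 671 nm.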
# PP5 inh: PP5 phosphatase inhibitors, primary screen, biochemical, fluorescence; purified PP5c, OMFP substrate fluorescence; inhibition, % at 6.7 µM; 320,000 compounds, 0.18% hits; AID 1987, 2009;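 active = inhibition above the campaign's mean inhibition across all tested compounds plus 3 SD, cut at about 9.5% in these data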;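 also: 0% = DMSO only and 100% = 100 µM cantharidin control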
# * = called active by the depositor; i = inactive; x = no result given. The list is not random: actives were taken first. Their share in the collection is about 1.7%.
SMILES,PP1 counter,ZTA counter,EBNA-1 inhibitor,core dimer inh,PP5 inh
COc1cc(/C=C/[N+](=O)[O-])ccc1OC(=O)c1cc2ccccc2oc1=O,-2,-7,-3,70*,0
CC(OC(=O)Cc1ccsc1)C(=O)Nc1ccc(C(N)=O)cc1 (stereo not given),0,3,x,x,0
O=C(O)c1cccc(NC(=S)N/N=C/c2ccccc2OCc2ccc(Br)cc2)c1,17*,-6,27,31,-4
CN(c1cccc(Cl)c1)S(=O)(=O)c1cccc(C(=O)NC2=NCCS2)c1,-5,17,-2,1,1
COc1ccc(NC(=O)c2ccc(CNc3c(NC4CCCCC4)c(=O)c3=O)cc2)cc1OC,12,21,9,6,2
COc1ccc(N2CCN(S(C)(=O)=O)CC2)cc1,-2,-6,3,-4,2
COc1cccc(C2C(C(=O)c3cc4ccccc4o3)=C(O)C(=O)N2c2cc(C)on2)c1OC (stereo not given),15*,12,-1,17,1
Cc1cc(C)c(-c2csc(NC(=O)C3=NN(c4ccccc4)C(=O)CC3)n2)c(C)c1,14,-13,-5,46*,4
NS(=O)(=O)c1ccc(N=Nc2c(-c3ccccc3)[nH]n(-c3nc(-c4ccccc4)cs3)c2=O)cc1,-1,-8,-12,46*,2
COc1ccc(N2CCN(CCCNC(=O)C(=O)c3c[nH]c4ccccc34)CC2)cc1,-5,-1,-2,14,3
Cc1nn(-c2ccccc2)c(C)c1/C=N/NC(=O)CSc1nc2ccccc2c(=O)n1-c1ccc(Br)cc1,1,1,-1,59*,1
CCc1nnc(NCC(=O)N2CCc3ccccc32)s1,15,-10,2,88*,-2
O=C(Nc1cc(S(=O)(=O)Nc2ccc(Cl)cc2)ccc1N1CCCCC1)c1ccc(F)cc1Cl,10,-7,10,33,4
CCOc1ccc(-n2c(SCC(=O)Nc3ccc(CC)cc3)nc3n[nH]c(C)c3c2=N)cc1,16*,8,13,16,2
O=C(COC(=O)c1ccc(CSc2ccc(Cl)cc2)cc1)Nc1ccccc1,3,3,29*,10,3
O=C(NCCc1ccccc1)C1CCC(CNS(=O)(=O)c2ccccc2)CC1 (stereo not given),16*,-5,-12,-2,3
COc1ccc(OC)c(/C=N/NC(=O)c2cc3c(OC)cccc3[nH]2)c1,-4,-6,17,-4,7
O=C(O)CCC(=O)Nc1ccc(Sc2ccc([N+](=O)[O-])cc2)cc1,1,2,0,-6,1
CCN(CC)S(=O)(=O)c1ccc(OC)c(NC(=O)Cc2cccs2)c1,8,-5,2,50*,2
CCOc1ccccc1-n1nnnc1SCC(=O)NC(=O)NCc1ccco1,8,-15,-8,57*,1
Cc1cc(-c2csc(NC(=O)c3ccc(C#N)cc3)n2)c(C)n1Cc1ccco1,17*,-9,-4,49*,0
COc1ccc(NC(=O)c2cc3c(s2)CCC3)cc1S(=O)(=O)N1CCOCC1,12,-15,3,94*,-6
CCN1C(=O)CSc2ccc(C(=O)NCc3ccc(OC)cc3)cc21,-4,-17,-4,-1,0
CCn1nnc(NC(=O)c2ccc(-c3ccccc3[N+](=O)[O-])o2)n1,0,-2,-2,2,1
Cc1ccc(C)n1-c1ccc(N(C)C)cc1,-13,180*,109*,0,3
SMILES,PP1 counter,ZTA counter,EBNA-1 inhibitor,core dimer inh,PP5 inh
Cc1noc(C)c1COC(=O)CCCc1c[nH]c2ccccc12,2,-15,-1,71*,-6
CC(C)(C)OC(=O)NCCCC[C@H](NC(=O)c1[nH]cnc1C(=O)N[C@@H](Cc1ccccc1)C(=O)OC(C)(C)C)C(=O)OC(C)(C)C,15*,-3,6,16,9
CN(C)S(=O)(=O)N1CCCC(C(=O)c2ccc(C(F)(F)F)cc2)C1 (stereo not given),-3,5,3,-2,0
O=[N+]([O-])c1ccc(-c2nc3ccc([N+](=O)[O-])cc3[nH]2)cc1,-2,9,5,6,2
O=C(CNCCO)N1CCc2ccccc21,-7,-7,-15,1,3
CCN(CC(=O)NCc1ccncc1)S(=O)(=O)c1ccccc1,-3,-7,-8,-10,1
CCN1/C(=C/C=C/C=C/c2sc3ccccc3[n+]2CC)Sc2ccccc21,47*,x,x,i,5
CCc1ccccc1NC(=O)CN1C(=O)C2CCCN2c2ncc(Cl)cc21 (stereo not given),8,-8,-4,24,0
O=C(COC(=O)CNS(=O)(=O)c1ccc(Br)cc1Cl)NC1CCCC1,-1,2,-6,6,0
O=C1S/C(=C\C=C\c2ccco2)C(=O)N1c1ccc(O)cc1,4,19,10,51*,-1
O=c1[nH]c(CSc2ncccn2)nc2c1cnn2-c1ccccc1,1,-6,-10,4,-2
COc1cc(Br)c(/C=C/c2ccc3cccc(O)c3n2)cc1OC,4,-11,-7,-5,1
COc1cc(C2C(C(=O)c3cc4ccccc4o3)=C(O)C(=O)N2c2cc(C)on2)cc(OC)c1OC (stereo not given),17*,-17,-15,3,2
CCOC(=O)c1[nH]c(C)c(C(=O)OCC(=O)N(C)C2CCS(=O)(=O)C2)c1C (stereo not given),1,-6,0,-7,0
COc1ccc(CN2C(=O)C(CC(C)C)Nc3ncnc(N4CCCCC4)c32)cc1 (stereo not given),16*,8,6,-2,3
Cc1ccc(C(=O)c2ccccc2C(=O)OCC(=O)NC(C)(C)C)cc1,0,10,6,3,1
O=C(O)CN1C(=O)/C(=C\c2cc(Br)ccc2OCc2ccc(F)cc2)SC1=S,17*,18,1,25,4
CC[C@H](C)/C=C(C)/C=C/C(=O)Cc1cc(O)c(C)c(O)c1C=O,1,10,11,67*,3
CCCCCn1c(N2CCC(Cc3ccccc3)CC2)nc2c1c(=O)[nH]c(=O)n2C,16*,-3,-4,16,7
COc1ccc(C(=O)N/N=C/c2ccc3cccc(OCc4ccccc4)c3n2)cc1,9,0,-3,25,3
COc1cccc2cc(C(=O)C3=C(O)C(=O)N(c4cc(C)on4)C3c3cccs3)oc12 (stereo not given),23*,-18,-1,-9,2
COCc1nnc(NC(=O)c2ccc(S(=O)(=O)N3CCCc4ccccc43)cc2)o1,17*,6,-1,7,1
